From ChEMBL document CHEMBL3870315, “Design, synthesis and biological evaluation of novel cholesteryl ester transfer protein inhibitors bearing a cycloalkene scaffold” (Eur J Med Chem, 2016)
Calls of active or inactive are those of the source. The calls are words filed in the database; no cut-off is given here.

How the values were obtained:
[1] = biological target: T1, Cholesteryl ester transfer protein (Homo sapiens, UniProt P11597); assay: Inhibition of recombinant CETP (unknown origin) assessed as inhibition of BODIPY-labeled cholesteryl transfer to fluorescent substrate by fluorimetric assay
T1 sequence (P11597 whole entry): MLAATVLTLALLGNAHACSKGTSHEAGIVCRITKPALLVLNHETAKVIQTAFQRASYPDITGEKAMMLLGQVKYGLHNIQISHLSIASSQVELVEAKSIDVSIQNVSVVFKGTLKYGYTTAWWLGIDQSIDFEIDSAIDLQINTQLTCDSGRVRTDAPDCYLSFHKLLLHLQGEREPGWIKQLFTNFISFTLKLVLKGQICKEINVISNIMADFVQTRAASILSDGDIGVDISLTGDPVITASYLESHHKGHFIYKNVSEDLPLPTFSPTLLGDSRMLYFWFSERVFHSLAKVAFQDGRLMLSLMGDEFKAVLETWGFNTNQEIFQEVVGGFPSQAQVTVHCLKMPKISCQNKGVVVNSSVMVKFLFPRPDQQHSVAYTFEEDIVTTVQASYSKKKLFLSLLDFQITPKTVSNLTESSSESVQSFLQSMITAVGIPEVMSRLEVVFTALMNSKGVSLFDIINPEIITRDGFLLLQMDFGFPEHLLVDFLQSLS

[2] = system: Syrian golden hamster; assay: In vivo inhibition of CETP in po dosed high-fat fed syrian hamster model assessed as increase in plasma HDL-cholesterol level administered once daily for 5 days measured 2 hrs post last dose; format: functional, organism-based; settings: Mesocricetus auratus
Method in brief: (§1)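 Male Syrian golden hamsters, 8 weeks old and about 110–120 g, fed a diet with 10% lard oil and 3% cholesterol for 4 weeks, then randomized into four groups. Oral dosing once daily for 5 days in 10% ethanol/10% hydrogenated castor oil/80% water, with a vehicle control group. Animals were fasted 16 h before bleeding. Retro-orbital blood was taken at baseline and 2 h after the last dose. Plasma HDL-C was measured on a chemistry analyser and expressed as percent change. Mean ± SEM.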

[3] = Terminal half life in Sprague-Dawley rat at 50 mg/Kg, po; format: ADME; settings: in vivo, read-out: beta t1/2 (converted)
Method in brief: (§2)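 Four adult male Sprague-Dawley rats, fasted 16 h, given a single oral dose of 50 mg/kg suspended in 10% ethanol/10% hydrogenated castor oil/80% water. Heparinized blood was drawn at 0.5–36 h (15 time points) and centrifuged at 3000 rpm for 15 min. Plasma was stored at -70°C until analysis.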

[4] = system: Syrian golden hamster; assay: In vivo inhibition of CETP in high-fat fed syrian hamster model assessed as increase in plasma HDL-cholesterol level at 50 mg/kg, po administered once daily for 5 days measured 2 hrs post last dose relative to control; format: functional, Mesocricetus auratus; set-up: scale not given: the % may be the effect or the level left; method in brief: as §1
[5] = Cmax in Sprague-Dawley rat at 50 mg/Kg, po; format: ADME; set-up: dose 50 mg/Kg, route oral; settings: in vivo; method in brief: as §2
[6] = Tmax in Sprague-Dawley rat at 50 mg/Kg, po; format: ADME; settings: in vivo; method in brief: as §2
[7] = system: Syrian golden hamster; assay: In vivo inhibition of CETP in high-fat fed syrian hamster model assessed as increase in plasma HDL-cholesterol level at 30 mg/kg, po administered once daily for 5 days measured 2 hrs post last dose relative to control; format: functional, Mesocricetus auratus; set-up: scale not given: the % may be the effect or the level left; method in brief: as §1
[8] = AUC in Sprague-Dawley rat at 50 mg/Kg, po; format: ADME; settings: in vivo; method in brief: as §2

SMILES | IC50 [1] | also measured
COC(=O)N(CC1=C(c2cc(C(C)C)ccc2OC)CCC(C)(C)C1)Cc1cc(C(F)(F)F)cc(C(F)(F)F)c1 | 21000 nM | 
COc1ccc(C(C)C)cc1C1=C(CN(Cc2cc(C(F)(F)F)cc(C(F)(F)F)c2)c2ncc(N3CCC(N)CC3)cn2)CC(C)(C)CC1 | 170 nM | 
COc1ccc(C(C)C)cc1C1=C(CN(Cc2cc(C(F)(F)F)cc(C(F)(F)F)c2)c2ncc(-c3cnn(C)c3)cn2)CCC1 | 2760 nM | 
COc1ccc(C(C)C)cc1C1=C(CN(Cc2cc(C(F)(F)F)cc(C(F)(F)F)c2)c2ncc(-c3cnn(C)c3)cn2)CCCC1 | 930 nM | 
COc1ccc(C(C)C)cc1C1=C(CN(Cc2cc(C(F)(F)F)cc(C(F)(F)F)c2)c2ncc(OCC(=O)O)cn2)CC(C)(C)CC1 | 360 nM | 
COc1ccc(C(C)C)cc1C1=C(CN(Cc2cc(C(F)(F)F)cc(C(F)(F)F)c2)c2ncc(-c3c(C)noc3C)cn2)CC(C)(C)CC1 | > 50000 nM | 
COCCOc1cnc(N(CC2=C(c3cc(C(C)C)ccc3OC)CCC(C)(C)C2)Cc2cc(C(F)(F)F)cc(C(F)(F)F)c2)nc1 | 420 nM | 
COc1ccc(C(C)C)cc1C1=C(CN(Cc2cc(C(F)(F)F)cc(C(F)(F)F)c2)c2ncc(-c3cnn(C)c3)cn2)CCCCC1 | 1620 nM | 
COc1ccc(C(C)C)cc1C1=C(CN(Cc2cc(C(F)(F)F)cc(C(F)(F)F)c2)c2ncc(N3CCOCC3)cn2)CC(C)(C)CC1 | 860 nM | 
COc1ccc(C(C)C)cc1C1=C(CN(Cc2cc(C(F)(F)F)cc(C(F)(F)F)c2)c2ncc(N3CCC(NC(C)=O)CC3)cn2)CC(C)(C)CC1 | 520 nM | 
COc1ccc(C(C)C)cc1C1=C(CN(Cc2cc(C(F)(F)F)cc(C(F)(F)F)c2)c2ncc(Br)cn2)CC(C)(C)CC1 | > 50000 nM | 
COc1ccc(C(C)C)cc1C1=C(CN(Cc2cc(C(F)(F)F)cc(C(F)(F)F)c2)c2ncc(OCCCC(=O)O)cn2)CC(C)(C)CC1 | 300 nM | 
COc1ccc(C(C)C)cc1C1=C(CN(Cc2cc(C(F)(F)F)cc(C(F)(F)F)c2)c2ncc(-c3cnn(C)c3)cn2)CC(C)(C)CC1 | 70 nM | Activity [2]: Dose-dependent effect; half-life [3]: 11.1 h; Activity [4]: 27.9%; Cmax [5]: 697 ng/mL; Tmax [6]: 2.5 h; Activity [7]: 9.3%; AUC [8]: 6990 ng·h/mL
COc1ccc(C(C)C)cc1C1=C(CN(Cc2cc(C(F)(F)F)cc(C(F)(F)F)c2)C(=O)OCc2ccccc2)CC(C)(C)CC1 | > 50000 nM | 
COc1ccc(C(C)C)cc1C1=C(CN(Cc2cc(C(F)(F)F)cc(C(F)(F)F)c2)c2ncc(N3CCNCC3)cn2)CC(C)(C)CC1 | 350 nM | 
COC(=O)COc1cnc(N(CC2=C(c3cc(C(C)C)ccc3OC)CCC(C)(C)C2)Cc2cc(C(F)(F)F)cc(C(F)(F)F)c2)nc1 | 910 nM | 
COc1ccc(C(C)C)cc1C1=C(CN(Cc2cc(C(F)(F)F)cc(C(F)(F)F)c2)c2ncc(-c3cccs3)cn2)CC(C)(C)CC1 | > 50000 nM | 
COc1ccc(C(C)C)cc1C1=C(CN(Cc2cc(C(F)(F)F)cc(C(F)(F)F)c2)c2ncc(N3CCN(C)CC3)cn2)CC(C)(C)CC1 | 2070 nM | 
COc1ccc(C(C)C)cc1C1=C(CN(Cc2cc(C(F)(F)F)cc(C(F)(F)F)c2)c2ncc(N3CCC(C(=O)O)CC3)cn2)CC(C)(C)CC1 | 370 nM | 
COc1ccc(C(C)C)cc1C1=C(CN(Cc2cc(C(F)(F)F)cc(C(F)(F)F)c2)c2ncc(-c3cnn(C)c3)cn2)c2ccccc2CC1 | 6630 nM | 
COc1ccc(C(C)C)cc1C1=C(CN(Cc2cc(C(F)(F)F)cc(C(F)(F)F)c2)c2ncc(-c3cnn(C)c3)cn2)CC(C)CC1 (stereo unspecified) | 60 nM | 
COc1ccc(C(C)C)cc1C1=C(CN(Cc2cc(C(F)(F)F)cc(C(F)(F)F)c2)c2ncc(O)cn2)CC(C)(C)CC1 | 3520 nM | 
COc1cc(F)c(C(C)C)cc1-c1ccc(C(F)(F)F)cc1CN1C(=O)O[C@H](c2cc(C(F)(F)F)cc(C(F)(F)F)c2)[C@@H]1C |  | Activity ([7]; Mesocricetus auratus): Active
COc1ccc(C(C)C)cc1C1=C(CN(Cc2cc(C(F)(F)F)cc(C(F)(F)F)c2)C(=O)OCC(C)C)CC(C)(C)CC1 | > 50000 nM | 
COc1ccc(C(C)C)cc1C1=C(CN(Cc2cc(C(F)(F)F)cc(C(F)(F)F)c2)c2ncc(-c3cnn(C)c3)cn2)CCc2ccccc21 | 220 nM | 
COc1ccc(C(C)C)cc1C1=C(CN(Cc2cc(C(F)(F)F)cc(C(F)(F)F)c2)c2ncc(-c3cnn(C)c3)cn2)CC(C(C)(C)C)CC1 (stereo unspecified) | 70 nM | 
COc1ccc(C(C)C)cc1C1=C(CN(Cc2cc(C(F)(F)F)cc(C(F)(F)F)c2)c2ncc(-c3ccnn3C)cn2)CC(C)(C)CC1 | > 50000 nM | 
COc1ccc(C(C)C)cc1C1=C(CN(Cc2cc(C(F)(F)F)cc(C(F)(F)F)c2)c2ncc(OCCO)cn2)CC(C)(C)CC1 | 190 nM | 
CCC1CCC(c2cc(C(C)C)ccc2OC)=C(CN(Cc2cc(C(F)(F)F)cc(C(F)(F)F)c2)c2ncc(-c3cnn(C)c3)cn2)C1 (stereo unspecified) | 80 nM | 
